RORA inh – blocks the human nuclear receptor RORA | inhibition, % at 10 µM | 65,000 compounds, 0.43% hits | CHO-K1 Gal4-RORA LBD luciferase reporter, luminescence | AID 561;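 active = inhibition above the mean of all tested compounds plus 3 SD, cut at about 52% in these data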
Target sequence (P35398 whole entry, looked up, the tested form may be a part): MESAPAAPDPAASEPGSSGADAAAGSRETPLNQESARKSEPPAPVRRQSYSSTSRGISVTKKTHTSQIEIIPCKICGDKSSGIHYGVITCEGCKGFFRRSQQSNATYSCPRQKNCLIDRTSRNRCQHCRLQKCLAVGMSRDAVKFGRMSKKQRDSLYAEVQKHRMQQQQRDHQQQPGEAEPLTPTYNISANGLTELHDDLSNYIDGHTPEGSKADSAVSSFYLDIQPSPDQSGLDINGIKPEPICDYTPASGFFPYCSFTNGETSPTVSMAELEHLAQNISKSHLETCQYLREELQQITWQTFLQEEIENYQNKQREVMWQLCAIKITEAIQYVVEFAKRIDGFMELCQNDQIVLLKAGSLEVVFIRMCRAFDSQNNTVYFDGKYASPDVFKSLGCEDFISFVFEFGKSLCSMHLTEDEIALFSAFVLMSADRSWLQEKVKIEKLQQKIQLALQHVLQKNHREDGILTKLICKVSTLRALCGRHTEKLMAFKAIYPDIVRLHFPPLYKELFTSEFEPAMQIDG
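test system = CHO-K1 Gal4-RORA LBD luciferase reporter cells | dosing = 10 µM single point | times = 20 h compound treatment, 37 °C | signal = luciferase luminescence | read-out = % inhibition of basal luciferase versus +RORA/-RORA DMSO controls | benchmarks = mock-transfected cells as 100%, +RORA DMSO cells as 0% | replicates = tested once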
Numbers stand for hits; . = inactive. The sample as a whole holds a higher share of hits than the screen did.

SMILES | RORA inh
c1ccc2c(c1)ncn2CCC1CCCCC1 | .
Cc1ccc2[nH]c(-c3cccc(N)c3)cc2c1 | .
Cc1ccc(C)c(-c2nc3cc(N)ccc3o2)c1 | .
COc1ccccc1-c1cc(C(F)(F)F)nc(S(=O)(=O)CCCC(=O)Nc2cc(C)on2)n1 | 70
CCOc1ccccc1C1C(C(=O)Nc2ccc(OC)cc2)=C(C)Nc2nc(CCCO)nn21 (stereo not drawn) | .
O=C(C1CC1)N1CCN=C1SCc1ccccc1Cl | .
Cc1c(C)[n+](=O)c(-c2ccco2)c(C)n1[O-] | .
CN1C=CC(=C2C(=O)c3ccccc3C2=O)C=C1 | .
COc1ccc(CCNC(=O)C2CCCN(C(=O)N(C)C)C2)c(OC)c1 (stereo not drawn) | .
Cc1ccc(CC(CC(=O)O)C(=O)NC2CCCCC2)cc1 (stereo not drawn) | .
Cc1ccc(-c2nc(-c3ccccc3)no2)c(Cl)c1 | 57
Cc1cc(-n2nc(C)cc2C)nc(NS(=O)(=O)c2ccccc2)n1 | .
Cc1ccc(Sc2oc(/C=N/n3cnnc3)cc2Br)cc1 | .
Nc1nc(-c2ccccc2)cc(-c2ccccc2O)n1 | .
Cc1cc(C)cc(Nc2ccc(C(=O)O)cc2N)c1 | 71
Cc1nc(N2CCC3(CC2)OCCO3)c2nnn(Cc3ccccc3F)c2n1 | .
CCS(=O)(=O)N1CCCC(c2nc(-c3cccc(OC)c3)no2)C1 (stereo not drawn) | .
O=C(c1ccco1)N1CCN(c2ccc(Cl)cc2)CC1 | .
COc1ccc(N2CCN(CCCNC(=O)CC3Oc4ccc(C)cc4NC3=O)CC2)cc1 (stereo not drawn) | .
O=C(Nc1ccc(N2CCOCC2)c(Cl)c1)c1ccc(Br)o1 | .
Cc1cccc(-n2ncc3c(N(C)C4CCCCC4)ncnc32)c1 | 73
COc1ccc(-c2cn3c(C)c(C(=O)NC(C)(C)C)sc3n2)cc1 | .
CCOc1cc(C(=O)CSc2nnc(CNc3ccc(Cl)cc3)o2)ccc1NC(=O)CC | 54
CC1(C)CC(=O)C(C=NCC2CCCO2)=C(O)C1 (stereo not drawn) | .
C=CCn1c(CCNC(=O)C(C)(C)C)nc2ccccc21 | .
SMILES | RORA inh
CCc1cc2c3c(c(=O)oc2cc1O)CCCC3 | .
CSC1=C(C#N)C(C)CC(=O)N1 (stereo not drawn) | .
COC(=O)c1ccccc1NC(=O)CN1CCC(NC(=O)c2ccccc2C)CC1 | .
CCOc1ncccc1C(=O)OCC(=O)Nc1cc(C(=O)OC)ccc1C(=O)OC | .
CCCCNc1ncnc2c1cnn2-c1ccc(Cl)cc1 | .
CCOC(=O)c1c(C)nc(-c2ccccc2)nc1N | .
Nc1ccc2oc(-c3cc(Br)ccc3Cl)nc2c1 | 58
COc1ccc(CNC(=O)CSc2nnnn2Cc2ccccc2)cc1 | .
COc1ccc(-c2nc(CSCC(=O)NCc3ccco3)c(C)o2)cc1 | 72
COc1cccc(-c2nc(-c3ccccc3)no2)c1 | .
CC(C)C(=O)N1CCN(c2nc(-c3ccccc3)c3c(c2C#N)CCCC3)CC1 | .
CCOC(=O)Cc1csc(NC(=O)CCS(=O)(=O)Cc2ccccc2)n1 | .
CCc1nnc2sc(-c3ccc(NC(=O)c4ccc5c(c4)OCCO5)cc3)nn12 | .
COc1ccc(Nc2nc(N3CCCC3)c3ccccc3n2)cc1 | .
CCOCCCNCC(=O)N1CCN(S(=O)(=O)c2ccc(C)cc2)CC1 | .
CCN(CC)c1ccc2cc(NC(=O)CCC(=O)O)c(=O)oc2c1 | 66
CC(=O)NC(Cc1ccccc1)C(=O)NC1CCN(C(=O)NC2CCCCC2)CC1 (stereo not drawn) | .
CCc1ccc(-c2cn3nc(C)c(C)nc3n2)cc1 | 86
CCN(CC)c1ccc(NC(=O)C2CC3CCC2C3)cc1 (stereo not drawn) | .
CC(=O)c1ccc(N2CCN(C(=O)c3ccc(OCc4c(C)noc4C)cc3)CC2)cc1 | .
O=C(Nc1nnc(C23CC4CC(CC(C4)C2)C3)s1)c1ccco1 | .
CN(C)c1ccc(C2=NOC(CN3C(=O)c4ccccc4S3(=O)=O)C2)cc1 (stereo not drawn) | .
CCOC(=O)N1CCC(NC(=O)C2CCCN(Cc3nc(-c4cccc(Cl)c4)oc3C)C2)CC1 (stereo not drawn) | 63
CCOC(=O)C1=Nc2ccccc2C1=[N+]=[N-] | 76
COc1ccc(OC)c2sc(NC(=O)c3ccc(S(=O)(=O)N(C)C)cc3)nc12 | .
SMILES | RORA inh
Cc1ccccc1-n1c(=O)cc(N2CCN(C(=O)c3ccco3)CC2)[nH]c1=O | .
Cc1ccc2nc(Nc3ccc4[nH]c(=O)[nH]c4c3)c(-n3nc(C)cc3C)nc2c1 | .
CCOC(=O)N1CCN(C2=NC3(CCCCC3)C(C#N)C(=O)N2)CC1 (stereo not drawn) | .
COc1ccc(N/C=C2\CCOC2=O)cc1 | .
COCCN(CCOC)c1ncnc2c1cnn2-c1ccc(Cl)cc1 | .
Cc1cnc(-c2nnc(N(C)C(=O)c3ccccn3)s2)cn1 | .
C=CCNC(=O)c1cc(-c2ccc(Br)cc2)on1 | .
CCN1C=CC(=C2C(=O)c3ccccc3C2=O)C=C1 | 67
O=S(=O)(c1ccc2c(c1)C(=NO)c1cc(S(=O)(=O)N3CCCCC3)ccc1-2)N1CCCCC1 | 66
COc1ccc(-c2cc(=O)c3ccccc3s2)cc1 | .
O=S1(=O)C=C(Sc2nc3cc(Cl)ccc3o2)c2ccccc21 | 75
Cc1ccc2c(c1)C(N1CCCC1=O)CC(c1ccco1)N2 (stereo not drawn) | .
CCn1c(SCC(=O)Nc2cccc(NC(C)=O)c2)nnc1C(C)C | .
Cc1nnc(Sc2nc(Sc3nnc(C)s3)nc(N3CCN(C)CC3)n2)s1 | 93
CCN(CC)c1ccc(NC(=O)c2ccccc2F)cc1 | .
CCC(=O)N1CCc2cc(S(=O)(=O)N3CCc4ccccc4C3)ccc21 | .
COc1ccccc1CNC(=O)C(C)NS(=O)(=O)c1ccc(C)cc1 (stereo not drawn) | .
Cc1noc(C)c1COC(=O)CCc1nc2ccccc2c(=O)[nH]1 | .
CCOC(=O)N1CCC(N2Cc3cccc(C(=O)N4CC(C)CC(C)C4)c3C2=O)CC1 (stereo not drawn) | .
N=C1C(c2ccccc2)=C(O)CN1c1ccccc1N1CCOCC1 | .
N#C/C(C(=O)c1ccccc1)=C1/SC=C(N)N1c1ccccc1 | .
CCOc1ccccc1OCC(=O)Nc1ccc(S(=O)(=O)N(C)C)cc1 | .
COc1ccc(CCNC(=O)C2CCCN(S(C)(=O)=O)C2)cc1OC (stereo not drawn) | .
c1nc(N2CCN(Cc3ccc4c(c3)OCO4)CC2)c2[nH]cnc2n1 | .
Cc1ccc2c(c1)c1ncnc(N3CCC4(CC3)OCCO4)c1n2C | .
SMILES | RORA inh
C=CCn1c(SCC(=O)Nc2nccs2)nnc1-c1cc2cccc(OC)c2o1 | .
c1ccc(CN2CCN(c3nc(-c4ccccc4)nc(-n4ccnc4)n3)CC2)cc1 | .
COc1ccc2nc(N3CCCCC3)c(C#N)cc2c1 | .
CCC(CO)NCCNC(CC)CO (stereo not drawn) | .
COc1ccc2cc3c(N)c(C(=O)N4CCCC4)sc3nc2c1 | .
CC(=O)c1c(C)[nH]c(C(=O)Nc2ccc(C)cn2)c1C | 73
CCC(C)(C(=O)NC1CCCCC1)N(C(=O)c1cnccn1)c1c(C)n(C)n(-c2ccccc2)c1=O (stereo not drawn) | .
Cc1cc2c(cc(C(=O)OCC(=O)NCc3cccs3)n2C(C)C)o1 | .
Cn1c(=O)c2nc(Cl)n(Cc3ccc(Cl)cc3Cl)c2n(C)c1=O | .
Cc1ccc2nc(-c3ccccc3)cn2c1 | 89
